Experimental data reported in publication PMC10945512 (RSC Advances, 2024).

Tests used:
[1] = target: HIV-1 integrase (Human immunodeficiency virus type 1 group M subtype B, UniProt P04585); assay: Strand transfer inhibition assay; format: biochemical
[2] = Cytotoxicity assay; format: cell-based, human; settings: human, MT-4 cells
Outline: (§1)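 MT-4 cells grown in RPMI-1640 with 10% FBS, 100 units per mL penicillin and streptomycin, at 37 °C in humidified 5% CO2. Cells seeded at 50 000 per well and exposed to test compound (2.5, 5, 10, 20, 40, 80 μM) for five days at 37 °C. MTT (final 0.5 mg mL−1) added for 2 h, then DMSO. A570 read; measured three times; CC50 calculated.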

[3] = tested on: MT-4 cells; assay: Cytotoxicity assay; format: cell-based, human; settings: read-out: CC50, concentration that inhibits the proliferation of MT-4 cells by 50%, MTT, five days, average of at least three independent experiments
Outline: as §1

| Molecule | IC50 [1] [µM] | CC50 at 5 days [2] [µM] | CC50 [3] [µM] |
| --- | --- | --- | --- |
| CCOC(=O)c1cc2ccc(NCc3ccccc3Cl)cc2[nH]1 [Compound 16i, Ethyl 6-((2-chlorobenzyl)amino)-1H-indole-2-carboxylate] | 14.6 ± 1.12 | > 80 |  |
| CCOC(=O)c1cc2ccc(NCCc3ccc(F)cc3)cc2[nH]1 [Compound 16k, Ethyl 6-((4-fluorophenethyl)amino)-1H-indole-2-carboxylate] | > 40 | > 80 |  |
| O=C(O)c1cc2ccc(Nc3ccc(Br)cc3)cc2[nH]1 [Compound 17b, 6-((4-Bromophenyl)amino)-1H-indole-2-carboxylic acid] | 6.67 ± 0.51 | > 80 |  |
| CCOC(=O)c1cc2ccc(Nc3ccc(OC)cc3)cc2[nH]1 [Compound 16c, Ethyl 6-((4-methoxyphenyl)amino)-1H-indole-2-carboxylate] | > 40 | > 80 |  |
| CCOC(=O)c1[nH]c2ccc(NC(=O)c3cnccn3)cc2c1Br [Compound 13b, Ethyl 3-bromo-5-(pyrazine-2-carboxamido)-1H-indole-2-carboxylat] | 11.7 ± 1.08 | > 80 |  |
| Cc1nnc(C(=O)NC(C)(C)c2nc(C(=O)NCc3ccc(F)cc3)c(O)c(=O)n2C)o1 [RAL, Raltegravir, reference compound] |  | > 80 |  |
| CCOC(=O)c1cc2ccc(NCc3ccccc3F)cc2[nH]1 [Compound 16h, Ethyl 6-((2-fluorobenzyl)amino)-1H-indole-2-carboxylate] | 8.68 ± 0.77 | > 80 |  |
| COc1ccccc1Nc1ccc2cc(C(=O)O)[nH]c2c1 [Compound 17e, 6-((2-Methoxyphenyl)amino)-1H-indole-2-carboxylic acid] | 7.08 ± 0.63 | > 80 |  |
| O=C(O)c1cc2ccccc2[nH]1 [Compound 1, indole-2-carboxylic acid] | 32.4 ± 4.51 | > 80 |  |
| Isopropyl 3-((4-chlorophenethoxy)methyl)-5-nitro-1H-indole-2-carboxylate [Compound 9b] |  |  | > 80 |
| CCOC(=O)c1cc2ccc(Nc3ccc(F)cc3)cc2[nH]1 [Compound 16a, Ethyl 6-((4-fluorophenyl)amino)-1H-indole-2-carboxylate] | > 40 | > 80 |  |
| CCOC(=O)c1cc2ccc(Nc3ccccc3OC)cc2[nH]1 [Compound 16e, Ethyl 6-((2-methoxyphenyl)amino)-1H-indole-2-carboxylate] | > 40 | > 80 |  |
| CCOC(=O)c1[nH]c2ccccc2c1Nc1ccc(F)cc1 [Compound 4e, Ethyl 3-((4-fluorophenyl)amino)-1H-indole-2-carboxylate] | 15.7 ± 1.06 | > 80 |  |
| CCOC(=O)c1cc2ccc(Nc3ccc(OC)c(F)c3)cc2[nH]1 [Compound 16f, Ethyl 6-((3-fluoro-4-methoxyphenyl)amino)-1H-indole-2-carboxylate] | > 40 | > 80 |  |
| CCOC(=O)c1[nH]c2ccccc2c1Nc1cccc(OC)c1 [Compound 4b, Ethyl 3-((3-methoxyphenyl)amino)-1H-indole-2-carboxylate] | 10.2 ± 0.67 | > 80 |  |
| CCOC(=O)c1[nH]c2ccccc2c1Nc1ccc(OC)cc1 [Compound 4c, Ethyl 3-((4-methoxyphenyl)amino)-1H-indole-2-carboxylate] | > 40 | > 80 |  |
| CCOC(=O)c1[nH]c2ccccc2c1Nc1ccccc1OC [Compound 4a, ethyl 3-((2-methoxyphenyl)amino)-1H-indole-2-carboxylate] | 10.1 ± 0.56 | > 80 |  |
| isopropyl 5-nitro-3-((4-(trifluoromethyl)phenethoxy) methyl)-1H-indole-2-carboxylate [Compound 9a] |  |  | 54.3 ± 4.79 |
| 5-nitro-3-(((4-(trifluoromethyl)benzyl)oxy)methyl)-1H-indole-2-carboxylic acid [Compound 10a] |  |  | 65.2 ± 5.22 |
| O=C(O)c1cc2ccc(Nc3ccc(F)cc3)cc2[nH]1 [Compound 17a, 6-((4-Fluorophenyl)amino)-1H-indole-2-carboxylic acid] | 3.11 ± 0.18 | > 80 |  |
| CCOC(=O)c1[nH]c2ccccc2c1Nc1ccccc1Cl [Compound 4f, Ethyl 3-((2-chlorophenyl)amino)-1H-indole-2-carboxylate] | > 40 | > 80 |  |
| CCOC(=O)c1cc2ccc(NCc3cccc(F)c3)cc2[nH]1 [Compound 16g, Ethyl 6-((3-fluorobenzyl)amino)-1H-indole-2-carboxylate] | > 40 | > 80 |  |
| COc1ccc(Nc2ccc3cc(C(=O)O)[nH]c3c2)cc1 [Compound 17c, 6-((4-Methoxyphenyl)amino)-1H-indole-2-carboxylic acid] | 12.3 ± 1.06 | > 80 |  |
| CCOC(=O)c1cc2ccc(Nc3cccc(OC)c3)cc2[nH]1 [Compound 16d, Ethyl 6-((3-methoxyphenyl)amino)-1H-indole-2-carboxylate] | > 40 | > 80 |  |
| CCOC(=O)c1[nH]c2ccc(NC(=O)c3ccc(F)cc3)cc2c1Br [Compound 13a, ethyl 3-bromo-5-(4-fluorobenzamido)-1H-indole-2-carboxylate] | 26 ± 1.27 | > 80 |  |
| O=C(O)c1cc2ccc(NCc3cccc(F)c3)cc2[nH]1 [Compound 17g, 6-((3-Fluorobenzyl)amino)-1H-indole-2-carboxylic acid] | 15.6 ± 1.09 | > 80 |  |
| CCOC(=O)c1cc2ccc(Nc3ccc(Br)cc3)cc2[nH]1 [Compound 16b, Ethyl 6-((4-bromophenyl)amino)-1H-indole-2-carboxylate] | > 40 | > 80 |  |
| COc1ccc(Nc2ccc3cc(C(=O)O)[nH]c3c2)cc1F [Compound 17f, 6-((3-Fluoro-4-methoxyphenyl)amino)-1H-indole-2-carboxylic acid] | 14.1 ± 0.78 | > 80 |  |
| CCOC(=O)c1[nH]c2ccccc2c1Nc1ccc(OC)c(F)c1 [Compound 4d, Ethyl 3-((3-fluoro-4-methoxyphenyl)amino)-1H-indole-2-carboxylate] | 15.6 ± 1.03 | > 80 |  |
| CCOC(=O)c1cc2ccc(NCc3ccc(OC)cc3)cc2[nH]1 [Compound 16j, Ethyl 6-((4-methoxybenzyl)amino)-1H-indole-2-carboxylate] | 9.67 ± 0.89 | > 80 |  |
